Experimental data published in ChEMBL document CHEMBL1125826, “Synthesis and biological activity of 5-amino- and 5-hydroxyquinolones, and the overwhelming influence of the remote N1-substituent in determining the structure-activity relationship” (1991).
In brackets after ≈: the same amount, converted by molar mass.

What was measured:
Assay type in all cases: functional
Escherichia coli [1] = assay: The in vivo potency was determined in female charles river CD-1 mice infected with Escherichia coli after peroral administration; conditions: for ED50: Escherichia coli, po, read-out: PD50
Summary of the method: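 Acute lethal systemic infection in female CD-1 mice, 16 mice per route; single dose given orally by gavage at the time of challenge; median protective dose (PD50, mg/kg) determined.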

Escherichia coli [2] = assay: The in vivo potency was determined in female charles river CD-1 mice infected with Escherichia coli after sc administration; conditions: Escherichia coli, sc; read-out: PD50
Summary of the method: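 Acute lethal systemic infection in female CD-1 mice, 16 mice per route; single subcutaneous dose given at the time of challenge; median protective dose (PD50, mg/kg) determined.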

[3] = biological target: DNA gyrase (Escherichia coli) (UniProt P0AES6+P0AES4); assay: Minimum inhibitory concentration against Escherichia coli DNA-gyrase in supercoiling assay
Klebsiella pneumoniae = assay: Antibacterial activity was determined against gram negative organism, Klebsiella pneumoniae MGH-2; conditions: Klebsiella pneumoniae; read-out: MIC
Summary of the method: (§1)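 MIC (µg/mL) by standard microtitration against a panel of 10 Gram-positive and Gram-negative organisms; values averaged from multiple experiments.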

Staphylococcus aureus [4] = assay: Antibacterial activity was determined against gram positive organism, Staphylococcus aureus UC76; summary of the method: as §1
Bacteria [5] = assay: MIC ratio measured as the mean MICs of gram-positive bacteria
Summary of the method: (§2)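 Geometric mean of the microtitration MICs (µg/mL) over the Gram-negative organisms, and separately over the Gram-positive organisms, of the 10-strain panel; individual MICs averaged from multiple experiments.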

Enterococcus faecalis = assay: Antibacterial activity was determined against gram positive organism, Streptococcus faecalis MGH-2; conditions: Enterococcus faecalis; read-out: MIC; summary of the method: as §1
Staphylococcus aureus [6] = assay: Antibacterial activity was determined against gram positive organism, Staphylococcus aureus H228; conditions: Staphylococcus aureus; read-out: MIC; summary of the method: as §1
Bacteria [7] = assay: MIC ratio measured as the mean MICs of gram-negative bacteria; summary of the method: as §2
Escherichia coli [8] = assay: Antibacterial activity was determined against gram negative organism, Escherichia coli vogel; conditions: Escherichia coli; read-out: MIC; summary of the method: as §1
Streptococcus pneumoniae = assay: Antibacterial activity was determined against gram positive organism, Streptococcus pneumoniae SV-1; conditions: Streptococcus pneumoniae; read-out: MIC; summary of the method: as §1
Streptococcus pyogenes = assay: Antibacterial activity was determined against gram positive organism, Streptococcus pyogenes C203; conditions: Streptococcus pyogenes; read-out: MIC; summary of the method: as §1
Pseudomonas aeruginosa = assay: Antibacterial activity was determined against gram negative organism, Pseudomonas aeruginosa UI-18; conditions: Pseudomonas aeruginosa; read-out: MIC; summary of the method: as §1
Bacteria [9] = assay: Antibacterial activity was determined against gram negative organism, Providencia rettgeri. M1771; conditions: Bacteria; read-out: MIC; summary of the method: as §1
Enterobacter cloacae = assay: Antibacterial activity was determined against gram negative organism, Enterobacter cloacae MA2646; conditions: Enterobacter cloacae; read-out: MIC
[10] = Staphylococcus aureus, read-out: MIC

| SMILES | ED50 (Escherichia coli [1]) | ED50 (Escherichia coli [2]) | MIC [3] | MIC (Klebsiella pneumoniae) | MIC (Staphylococcus aureus [4]; [10]) | Geometric mean MIC over Gram-positive bacteria (µg/mL) (Bacteria [5]) | MIC (Enterococcus faecalis) | MIC (Staphylococcus aureus [6]) | Geometric mean MIC over Gram-negative bacteria (µg/mL) (Bacteria [7]) | MIC (Escherichia coli [8]) | MIC (Streptococcus pneumoniae) | MIC (Streptococcus pyogenes) | MIC (Pseudomonas aeruginosa) | MIC (Bacteria [9]) | MIC (Enterobacter cloacae) | MIC (Staphylococcus aureus [4]) | PD50 (Escherichia coli [1]) |
| --- | --- | --- | --- | --- | --- | --- | --- | --- | --- | --- | --- | --- | --- | --- | --- | --- | --- |
| CCNCC1CCN(c2cc3c(c(N)c2F)c(=O)c(C(=O)O)cn3C2CC2)C1 (stereo unspecified) | 90 mg/kg | 3 mg/kg | 1 µg/mL (≈ 2.57 µM) | 0.2 µg/mL (≈ 0.515 µM) | 0.025 µg/mL (≈ 0.0644 µM) | 0.057 | 0.025 µg/mL (≈ 0.0644 µM) | 0.2 µg/mL (≈ 0.515 µM) | 0.26 | 0.1 µg/mL (≈ 0.257 µM) | 0.05 µg/mL (≈ 0.129 µM) | 0.1 µg/mL (≈ 0.257 µM) | 0.8 µg/mL (≈ 2.06 µM) | 0.8 µg/mL (≈ 2.06 µM) | 0.1 µg/mL (≈ 0.257 µM) |  |  |
| NC1CCN(c2cc3c(c(O)c2F)c(=O)c(C(=O)O)cn3C2CC2)C1 (stereo unspecified) | 3 mg/kg | 0.4 mg/kg | 1 µg/mL (≈ 2.88 µM) | 0.025 µg/mL (≈ 0.072 µM) | 0.013 µg/mL (≈ 0.0374 µM) | 0.066 | 0.2 µg/mL (≈ 0.576 µM) | 0.1 µg/mL (≈ 0.288 µM) | 0.038 | 0.013 µg/mL (≈ 0.0374 µM) | 0.05 µg/mL (≈ 0.144 µM) | 0.1 µg/mL (≈ 0.288 µM) | 0.2 µg/mL (≈ 0.576 µM) | 0.05 µg/mL (≈ 0.144 µM) | 0.025 µg/mL (≈ 0.072 µM) |  |  |
| CCNCC1CCN(c2c(F)cc3c(=O)c(C(=O)O)cn(C4CC4)c3c2Cl)C1 (stereo unspecified) | 4 mg/kg | 1 mg/kg | 0.25 µg/mL (≈ 0.613 µM) | 0.1 µg/mL (≈ 0.245 µM) | 0.003 µg/mL (≈ 0.00736 µM) | 0.006 | 0.013 µg/mL (≈ 0.0319 µM) | 0.013 µg/mL (≈ 0.0319 µM) | 0.13 | 0.05 µg/mL (≈ 0.123 µM) | 0.003 µg/mL (≈ 0.00736 µM) | 0.006 µg/mL (≈ 0.0147 µM) | 0.8 µg/mL (≈ 1.96 µM) | 0.2 µg/mL (≈ 0.49 µM) | 0.05 µg/mL (≈ 0.123 µM) |  |  |
| CC1COc2c(N3CCC(N)C3)c(F)c(N)c3c(=O)c(C(=O)O)cn1c23 (stereo unspecified) | > 100 mg/kg | 23 mg/kg | 2.5 µg/mL (≈ 6.9 µM) | 0.4 µg/mL (≈ 1.1 µM) | 0.2 µg/mL (≈ 0.552 µM) | 0.7 | 0.8 µg/mL (≈ 2.21 µM) | 0.8 µg/mL (≈ 2.21 µM) | 0.8 | 0.4 µg/mL (≈ 1.1 µM) | 0.8 µg/mL (≈ 2.21 µM) | 1.6 µg/mL (≈ 4.42 µM) | 1.6 µg/mL (≈ 4.42 µM) | 1.6 µg/mL (≈ 4.42 µM) | 0.8 µg/mL (≈ 2.21 µM) |  |  |
| CCNCC1CCN(c2c(F)cc3c(=O)c(C(=O)O)cn4c3c2OCC4C)C1 (stereo unspecified) | > 100 mg/kg | 11 mg/kg | 0.5 µg/mL (≈ 1.28 µM) | 0.4 µg/mL (≈ 1.03 µM) | 0.025 µg/mL (≈ 0.0642 µM) | 0.057 | 0.1 µg/mL (≈ 0.257 µM) | 0.2 µg/mL (≈ 0.514 µM) | 0.4 | 0.2 µg/mL (≈ 0.514 µM) | 0.1 µg/mL (≈ 0.257 µM) | 0.013 µg/mL (≈ 0.0334 µM) | 0.8 µg/mL (≈ 2.05 µM) | 0.8 µg/mL (≈ 2.05 µM) | 0.2 µg/mL (≈ 0.514 µM) |  |  |
| CC1COc2c(N3CCC(N)C3)c(F)cc3c(=O)c(C(=O)O)cn1c23 (stereo unspecified) | 29 mg/kg | 2 mg/kg | 0.75 µg/mL (≈ 2.16 µM) | 0.4 µg/mL (≈ 1.15 µM) |  | 0.53 | 1.6 µg/mL (≈ 4.61 µM) | 1.6 µg/mL (≈ 4.61 µM) | 0.46 | 0.4 µg/mL (≈ 1.15 µM) | 0.8 µg/mL (≈ 2.3 µM) | 0.2 µg/mL (≈ 0.576 µM) | 0.4 µg/mL (≈ 1.15 µM) | 0.8 µg/mL (≈ 2.3 µM) | 0.4 µg/mL (≈ 1.15 µM) | 0.1 µg/mL (≈ 0.288 µM) |  |
| CC1CN(c2c(F)cc3c(=O)c(C(=O)O)cn(C4CC4)c3c2F)CC(C)N1 (stereo unspecified) |  | 0.4 mg/kg | 2.5 µg/mL (≈ 6.62 µM) | 0.1 µg/mL (≈ 0.265 µM) | 0.05 µg/mL (≈ 0.132 µM) | 0.23 | 0.4 µg/mL (≈ 1.06 µM) | 0.2 µg/mL (≈ 0.53 µM) | 0.11 | 0.05 µg/mL (≈ 0.132 µM) | 0.4 µg/mL (≈ 1.06 µM) | 0.4 µg/mL (≈ 1.06 µM) | 0.4 µg/mL (≈ 1.06 µM) | 0.2 µg/mL (≈ 0.53 µM) | 0.05 µg/mL (≈ 0.132 µM) |  | 0.8 mg/kg |
| CCn1cc(C(=O)O)c(=O)c2c(N)c(F)c(N3CCC(N)C3)c(F)c21 (stereo unspecified) |  |  | 2.5 µg/mL (≈ 7.1 µM) | 0.2 µg/mL (≈ 0.568 µM) | 0.2 µg/mL (≈ 0.568 µM) | 0.53 | 0.8 µg/mL (≈ 2.27 µM) | 0.4 µg/mL (≈ 1.14 µM) | 0.3 | 0.1 µg/mL (≈ 0.284 µM) | 0.8 µg/mL (≈ 2.27 µM) | 0.8 µg/mL (≈ 2.27 µM) | 1.6 µg/mL (≈ 4.54 µM) | 0.4 µg/mL (≈ 1.14 µM) | 0.2 µg/mL (≈ 0.568 µM) |  |  |
| O=C(O)c1cn(C2CC2)c2cc(N3CCNCC3)c(F)c(O)c2c1=O | 3 mg/kg | 0.1 mg/kg | 1 µg/mL (≈ 2.88 µM) | 0.1 µg/mL (≈ 0.288 µM) | 0.2 µg/mL (≈ 0.576 µM) |  | 0.8 µg/mL (≈ 2.3 µM) | 3.1 µg/mL (≈ 8.92 µM) |  | 0.025 µg/mL (≈ 0.072 µM) | 0.8 µg/mL (≈ 2.3 µM) | 0.4 µg/mL (≈ 1.15 µM) | 0.4 µg/mL (≈ 1.15 µM) | 0.1 µg/mL (≈ 0.288 µM) | 0.05 µg/mL (≈ 0.144 µM) |  |  |
